Assay results: ChEMBL document CHEMBL1132632, “Conformational and quantitative structure-activity relationship study of cytotoxic 2-arylidenebenzocycloalkanones” (J Med Chem, 1999)
pIC50: −log10 of the molar value. Starred links: 1 amine or outer side, 2 acyl side, 3 side chain; linkers in the order of their positions; H or OH if unused. Positions of bridges follow the written chain, without caps; N, C: chain ends. Non-standard residues stand in square brackets, D forms with d. Residues, ends and D or L forms follow the SMILES beside them. Chains are numbered I, II in the order given. Actinocin(1to9) = Cc1c2oc3c(C)ccc(C(=O)[*:2])c3nc-2c(C(=O)[*:1])c(N)c1=O; NMeV = CN[C@H](C(=O)O)C(C)C; Sar = CNCC(=O)O

Experiments:
Jurkat [1] = experiment: (§1) IC80 concentrations of the compounds were used in determining the inhibition of protein synthesis using Jurkat T cells.; format: functional, Homo sapiens
Jurkat [2] = experiment: (§2) IC80 concentrations of the compounds were used in determining the inhibition of RNA synthesis using Jurkat T cells.; format: functional, Homo sapiens
Jurkat [3] = experiment: (§3) Inhibitory concentration against Human Jurkat T cells; format: functional
Jurkat [4] = experiment: as §3; format: functional, cell-based
CCRF-CEM [5] = experiment: Average potency against CEM cells; format: functional, Homo sapiens
Tumor Cell line [6] = experiment: Tested against human tumor cell lines, mean graph mid point values(MG MID) are determined.; format: functional
Procedure, shortened: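 Panel of about 55 human tumor cell lines from nine cancer types: leukemia, melanoma, non-small-cell lung, colon, CNS, ovarian, renal, prostate and breast. Compounds were tested from 10⁻⁴ to 10⁻⁸ M, and the 50% growth-inhibitory concentration was found for each line.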

P388 [7] = experiment: Average potency against P388 cells; format: functional, Mus musculus
P388 [8] = experiment: Inhibitory activity was tested against P388 cells; format: functional, cell-based; conditions: Mus musculus
MOLT-4 [9] = experiment: Average potency against Molt4/C8cells; format: functional, Homo sapiens
L1210 [10] = experiment: Inhibitory activity was tested against L1210 cells; format: functional, cell-based; conditions: Mus musculus
MOLT-4 [11] = experiment: Inhibitory activity was tested against Molt4/C8 cells; format: functional, cell-based; conditions: Homo sapiens
CCRF-CEM [12] = experiment: Inhibitory activity was tested against CEM cells; format: functional, cell-based; conditions: Homo sapiens
L1210 [13] = experiment: Average potency against L1210 cells; format: functional, Mus musculus
Tumor Cell line [14] = experiment: as §1; format: functional, Homo sapiens
Tumor Cell line [15] = experiment: as §3; format: functional
Procedure, shortened: (§4)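 Human Jurkat T cells were exposed to compounds for 48 h. Viability was scored by nigrosin dye exclusion in place of trypan blue. IC50 and IC80 were derived from these counts.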

Tumor Cell line [16] = experiment: as §2; format: functional, Homo sapiens
Tumor Cell line [17] = experiment: as §3; format: functional, cell-based; procedure, shortened: as §4

Row | SMILES | Inhibition (Jurkat [1]) | Inhibition (Jurkat [2]) | IC80 (Jurkat [3]) | pIC50 (Jurkat [4]) | AP (CCRF-CEM [5]) | MG MID (Tumor Cell line [6]) | AP (P388 [7]) | pIC50 (P388 [8]) | AP (MOLT-4 [9]) | pIC50 (L1210 [10]) | pIC50 (MOLT-4 [11]) | pIC50 (CCRF-CEM [12]) | AP (L1210 [13]) | Inhibition (Tumor Cell line [14]) | IC80 (Tumor Cell line [15]) | Inhibition (Tumor Cell line [16]) | pIC50 (Tumor Cell line [17])
1 | Cc1c2oc3c(C)ccc(C(=O)N[C@@H]4C(=O)N[C@H](C(C)C)C(=O)N5CCC[C@H]5C(=O)N(C)CC(=O)N(C)[C@@H](C(C)C)C(=O)O[C@@H]4C)c3nc-2c(C(=O)N[C@@H]2C(=O)N[C@H](C(C)C)C(=O)N3CCC[C@H]3C(=O)N(C)CC(=O)N(C)[C@@H](C(C)C)C(=O)O[C@@H]2C)c(N)c1=O [DACTINOMYCIN] (I: T[dV]P[Sar][NMeV] / II: T[dV]P[Sar][NMeV]; ester I:1-I:C, II:1-II:C; linker I:N-II:N via Actinocin(1to9)) | 51.8% | 63.2% | 0.0072 µM | 8.35 | – | – | – | – | – | – | – | – | – | – | – | – | –
2 | O=C1CCCCC/C1=C\c1cccc(F)c1 | – | – | – | – | 136 µM | 67.6 µM | 34.5 µM | < 4.30 | 186 µM | 3.42 | 3.32 | 3.65 | 227 µM | – | – | – | –
3 | O=C1/C(=C/c2cccc(Br)c2)CCc2ccccc21 | – | – | – | – | 115 µM | 11.8 µM | 20.9 µM | 4.78 | 158 µM | 3.80 | 4.67 | 5.06 | 135 µM | – | – | – | –
4 | COc1ccc(/C=C2\CCCc3ccccc3C2=O)cc1 | – | – | – | – | 47 µM | 0.269 µM | 11.2 µM | 5.80 | 66 µM | 6.47 | 6.33 | 6.46 | 85.2 µM | 19.5% | 5.6 µM | 92.3% | 5.46
5 | C[C@@H]1C[C@@H]([C@H](O)CC2CC(=O)NC(=O)C2)C(=O)[C@@H](C)C1 [CYCLOHEXIMIDE] | 71.9% | 93.3% | 1.54 µM | 6.03 | – | – | – | – | – | – | – | – | – | – | – | – | –
6 | O=C1/C(=C/c2cccc(F)c2)CCCc2ccccc21 | – | – | – | – | 47 µM | 16.2 µM | 11.2 µM | 4.96 | 66 µM | 3.87 | 4.55 | 4.95 | 85.2 µM | – | – | – | –
7 | Cc1cccc(/C=C2\CCCCCC2=O)c1 | – | – | – | – | 136 µM | 81.3 µM | 34.5 µM | 4.53 | 186 µM | 3.58 | 3.64 | 3.77 | 227 µM | – | – | – | –
8 | COc1cccc(/C=C2\CCCc3ccccc3C2=O)c1 | – | – | – | – | 47 µM | 15.9 µM | 11.2 µM | 4.86 | 66 µM | 4.25 | < 4.00 | 5.02 | 85.2 µM | – | – | – | –
9 | O=C1/C(=C/c2cccc([N+](=O)[O-])c2)Cc2ccccc21 | – | – | – | – | 155 µM | 91.2 µM | 42.9 µM | < 4.30 | 267 µM | 3.59 | < 3.30 | 3.65 | 127 µM | – | – | – | –
10 | Cc1cccc(/C=C2\CCCc3ccccc3C2=O)c1 | – | – | – | – | 47 µM | 20 µM | 11.2 µM | 4.70 | 66 µM | 4.26 | 4.46 | 4.80 | 85.2 µM | – | – | – | –
11 | O=C1CCCCC/C1=C\c1ccccc1 | – | – | – | – | 136 µM | 91.2 µM | 34.5 µM | < 4.30 | 186 µM | 3.58 | 3.67 | 3.96 | 227 µM | – | – | – | –
12 | O=C1CCCCC/C1=C\c1ccc([N+](=O)[O-])cc1 | – | – | – | – | 136 µM | 30.2 µM | 34.5 µM | 4.60 | 186 µM | 3.98 | 4.40 | 4.44 | 227 µM | – | – | – | –
13 | O=C1/C(=C/c2ccc(Cl)cc2)CCCc2ccccc21 | – | – | – | – | 47 µM | 17 µM | 11.2 µM | 5.02 | 66 µM | 4.29 | 4.48 | 4.82 | 85.2 µM | – | – | – | –
14 | O=C1/C(=C/c2ccccc2)CCCc2ccccc21 | – | – | – | – | 47 µM | 18.6 µM | 11.2 µM | 4.90 | 66 µM | 3.97 | 4.37 | 4.54 | 85.2 µM | – | – | – | –
15 | N[C@@H](Cc1ccc(N(CCCl)CCCl)cc1)C(=O)O | 30.5% | 85.1% | 3.52 µM | 5.66 | – | 25.7 µM | – | – | – | – | – | – | – | – | – | – | –
16 | O=C1CCCCC/C1=C\c1ccc(F)cc1 | – | – | – | – | 136 µM | 83.2 µM | 34.5 µM | < 4.30 | 186 µM | 3.54 | 3.60 | 3.70 | 227 µM | – | – | – | –
17 | O=C1/C(=C/c2ccc([N+](=O)[O-])cc2)CCCc2ccccc21 | – | – | – | – | 47 µM | 89.1 µM | 11.2 µM | 4.96 | 66 µM | < 3.30 | < 3.30 | < 3.30 | 85.2 µM | – | – | – | –
18 | Cc1ccc(/C=C2\CCCc3ccccc3C2=O)cc1 | 46.3% | 84.2% | 23.3 µM | 4.84 | 47 µM | 11.2 µM | 11.2 µM | 4.93 | 66 µM | 4.60 | 4.67 | 4.94 | 85.2 µM | – | – | – | –
19 | COc1ccc(/C=C2\CCCCCC2=O)cc1 | – | – | – | – | 136 µM | 100 µM | 34.5 µM | < 4.30 | 186 µM | 3.51 | 3.60 | 3.71 | 227 µM | – | – | – | –
20 | O=C1CCCCC/C1=C\c1ccc(Cl)cc1 | – | – | – | – | 136 µM | 33.1 µM | 34.5 µM | 4.72 | 186 µM | 4.08 | 4.28 | 4.36 | 227 µM | – | – | – | –
21 | O=C1/C(=C/c2cccc([N+](=O)[O-])c2)CCCc2ccccc21 | – | – | – | – | 47 µM | 10.2 µM | 11.2 µM | 4.80 | 66 µM | 4.31 | 5.05 | 5.11 | 85.2 µM | – | – | – | –
22 | O=C1CCCCC/C1=C\c1cccc([N+](=O)[O-])c1 | – | – | – | – | 136 µM | 30.2 µM | 34.5 µM | 4.63 | 186 µM | 3.79 | 4.41 | 4.52 | 227 µM | – | – | – | –
